B1: tRNA (parent)
chain: GUUCCGUUGGCGUAAUGGUAACGCGUCUCCCUCCUAAGGAGAAGACUGCGGGUUCGAGUCCCGUACGGAACG

Drawing on the RNAGym collection of RNA variant scans (doi:10.1126/science.aae0568), this text covers yeast fitness for 37 variants.

This sample holds only a part of the variants without activity.

The variants in the series derive from B1. Briefly: yeast fitness relative to wild type (ratio to wild type); higher = fitter; tRNA-Arg(CCU), competitive growth, 37 C, YPD. In short, it runs like this:
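For this measurement, the tRNA-Arg(CCU) gene was varied by chemical synthesis at a 3% per-site mutation rate across 69 sites, and each variant was placed at the native genomic locus in Saccharomyces cerevisiae. The pooled strains went through a 24-hour competition in YPD at 37°C in six parallel replicates, with amplicons from start and end populations read by 100-nucleotide paired-end sequencing. Darwinian fitness relative to wild type followed from the change in each genotype's frequency. Genotypes needed ≥ 100 starting reads, and estimates < 0.5 were set to 0.5.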
On to GUUCCGUUGGCGUAAUGGCAAGGCGUCUCCCUCGUAAGGAGAAGACUGCGGGUUCGAGUCCCGUACGGAUCG, for which the yeast fitness is ≤ 0.5. The result for GUUCCGUUGGCGUAAUGGCAACGCGUCUCCCUCCUAAGGAGAAGAUUGCGGGUUCGAGUCCCGUACGGCACG reads 0.724; that for GUUCCGUUGGCGUAAUGGCAACGCGUCUCCCUCCUAAGGAGAAGACUGCGGGUUCGAGUACCGUACGGAACG, 0.547. The figure for GUUCCGUUGGCGUAAUGGCAACGCGUCUCCUUGCUAAGGAAAAGACUGGGGGUCCGAGCCCCAUACGGAACG is ≤ 0.5; for GUUCCGUUGGCGUAAUGGCAACGUGUCUCCCUCCUAAGGAGAAGACUGCGGGUUCGAGUCCCGUACGGAACG it is 0.969; for GUUCCGUUGGCGUAAUGGCAACGCGUCUCCCUCCUAAGGAGAAGACUGCAGGUUCGAGUCCCGUACGGAACG it is 0.833. On to GUUCCGUUGGCGUAAUGGCAACGCCUCUCCCUCCUAAGGAGAAGACUGCGCGUUCGAGUUCCGUACGGUACG, for which the yeast fitness is ≤ 0.5. The result for GUUCCGUUGGCGUAAUGGGAACGCGUCUCCCUCCUAAGGAGAAGACUGCGGGUUCGAGUCCCGUUCGGAACG reads 0.99; that for GUUCCGUUGGCGUAAUGGCAACGCGUCUACCUCCUAAGCAGAAGACUGCGGGUUCGGGUCUCGUAUGGAACG, ≤ 0.5. The result for GUUCCGUUGGCGUAAUGGCAACGCGUCUCCGUCCAAAGGAGAAGACUGCGGGUUCGAGUCACGUACGGCACG reads 0.504. The figure for GUUCCGUUGGCGUAAUGGCAACGCGUCUCCCUCCUAAGGAGAAGACUACGGGUUCGAGUCCAGUACGGAACG is 0.91; for GUUCCGUUGGCGUAAUGGGAAGGCGUCUCCCUCUUAAGGAGAAGACUGUGGGUUCGAGUCCCGUACGGAACG it is ≤ 0.5. GUUCCGUUGGCGUAAUGGCAACGCGUCUCCCUCCUAAGGAGUAGAUUGCGGGUUGGAGUCCCGUACGGAACG: the yeast fitness was ≤ 0.5.

GUUCCGUUGGCGUAAUGGCAACGCGUCUCCCUCCUAAGGAGAAGACUGCGGGUUCGAGUCGCGUACGGAACG: the yeast fitness came to 0.691. Regarding GUUCCGUUGGCGUAAUGGGAACGCGUCUCCCUCCUAAGGAGAUGACUGCGUGUUCGAGUCCCGUGCGAAACG, the yeast fitness was ≤ 0.5. The figure for GUUCCGUUGGCGUAAUGGCAAAACGUCUCCCUCUUAAGGAGAAGACUGCGGGUUCGCGUCCCGUAUGGCACG is ≤ 0.5; for GUUCCGUUGGCGUAAUGGCAACACGUCUGCCUCCUAAGGAGAAGACUGCGGGUUCGAGUCCCGUACGGAACG it is ≤ 0.5. The figure for GUUCCGUUGGCGUAAUGGCAACGCGUUUCCCUUCUAAGGCGAAGACUGCGGGUUAGAGUCCCGUGCGGAACG is ≤ 0.5; for GUUCCGUUGGCGUAAUGGCAACGCGUCUCCCUCCUAAGGAGAAGACUGCGGGUUCGAGUCCCGUACGGACCG it is 1.03. Regarding GUUCCGUUGGCGUAAUGGCAACGCGUCUCCCUCCUAAGGAGAAGACUGCGGGUUCGAGUCCCGUACGGAUCG, the yeast fitness was found to be 0.953.

As for GUUCCGUUGGCGUAAUGGCAACGCGUCUCCUUGCUAAGGAAAAGACUGGGGGUCCGAGUCCCAUACGGAACG, the yeast fitness is ≤ 0.5.

In the case of GUUCCGUUGGCGUAAUGGCAACGUGUGUCCCUCCUAACGAGAAGACUGCGGGUUCGUGUACGGUACGGAACG, the yeast fitness was ≤ 0.5. The result for GUUCCGUUGGCGUAAUGGCAACGCGUAUCGCUCCUAAGGAGAAGCCUGCGGGUUCGAGUCCCGUACGGAACG reads ≤ 0.5. For GUUCCGUUGGCGUAAUGGCAACGCGUCUCCCUACUCAGGAGAAGACUGCGGGUUUGAGUCCCGUACGGAACG, the yeast fitness was ≤ 0.5. The result for GUUCCGUUGGCGUAAUGGGAAUGCGUCUCCCUCCUAAGGAGAAGACUGCGGGUUCGAGUCCCGUACGGAUCG reads 0.746. The result for GUUCCGUUGGCGUAAUGGCAACGCGUCUCCCUCCUAAGGAGAAGACUGCAGGUUCAAGUCCCGUACGGAACG reads 0.749. The figure for GUUCCGUUGGCGUAAUGGGAACGCGUCUCCCUCCUAAGGAGUAGACUGCGGGUUCGAGUCCCGUACGGAACG is 0.991.

As to GUUCCGUUGGCGUAAUGGCAACGCGUCUCCCUCUUAAGGAGAUGACUGCGGCUUCGAGUCCCGUACGGAACG, the yeast fitness is ≤ 0.5.

Regarding GUUCCGUUGGCGUAAUGGCAACGGGUCUCCCUCCUAUGGAGAAGACUGCGGGUGCGAGUCCCGAACGGAACG, the yeast fitness was ≤ 0.5.

Turning to GUUCCGUUGGCGUAAUGGCAACGCGUCUCCCUCCUAAGGAGAAGACUGCGGGUUCGAGUCCCGUACGGCACG, the yeast fitness is 0.991.

Turning to GUUCCGUUGGCGUAAUGGCAACGCGUCUCCCUCCUAAGGAGAAGACUGCGGGUUCGAGUCCCGUACGGGACG, the yeast fitness is 0.788.

Consider GUUCCGUUGGCGUAAUGGCAACGCGUCUCCCUCCUAAGGAGGAGAAUGCGGGUUGGAGUCCCGUACGGAACG, for which the yeast fitness is ≤ 0.5.

Take GUUCCGUUGGCGUAAUGGCAACGCGUCUCCCUCCUAAGGAGAAGACUGCAGGUUAGAGUCCCGUAAGGAACG: the yeast fitness stood at 0.516. The result for GUUCCGUUGGCGUAAUGGCAACGCGUCUCCCUGCUAAGGAGAAGACUGCGGGUUCGGGUCGCGUACGGAACG reads ≤ 0.5; that for GUUCCGUUGGCGUAAUGGCAACGAGUCUCCCUCCUAAGGAGAAGACCGCGGGUUCGAGUCCCGUACGGAACG, ≤ 0.5. The figure for GUUCCGUUGGCGUAAUGGCAACGCGGCUCCCUCCUAAGGAGAAGACUGCGGGUUCGGGUCCCGUACGGAACG is ≤ 0.5; for GUUCCGUUGGCGUAAUGGCAACGCGUCUCCCUCCUAAGGAGAAGACUGCGGGUUCGAGUCCCGUGCGGAACG it is 1.
